Test system: MS2 coat protein
Assay: apparent Kd, MS2 coat protein; higher = weaker binding; RNA-MaP array; FMN 200 µM where present
How it was run: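 In 100 mM Tris-HCl pH 7.5, 80 mM KCl, 4 mM MgCl2, BSA, DTT, yeast tRNA and Tween-20, SNAP-549-labelled MS2 coat protein was titrated from 0.7 or 1.5 nM, doubling to 3 µM, over designs transcribed by stalled E. coli RNA polymerase on Illumina sequencing-chip clusters. This was done first without ligand, then with ligand held constant. After green signal was normalised to red-channel RNA signal and control-cluster median Fmax, the apparent Kd was taken as the median of filtered per-cluster binding-curve fits.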

[1] = designed as: OFF switch for flavin mononucleotide, no ligand
[2] = ligand present: flavin mononucleotide, designed as: OFF switch for flavin mononucleotide
[3] = designed as: ON switch for flavin mononucleotide, no ligand
[4] = ligand present: flavin mononucleotide, designed as: ON switch for flavin mononucleotide

Sequence | apparent Kd [1] | apparent Kd [2] | apparent Kd [3] | apparent Kd [4]
GGAUCGAGUGUGAGGAUAUGCUGGUCCUUGGAUCAGCAGAAGGCACAUGAGGAUCACCCAUGUGAAGACGAUCC | 23.6 nM | 187 nM |  | 
CCGGAUACGGGUAGCCUGACAUGAGGAUCACCCAUGUAAUACGAGGAUAUGGAUCCUAAUUGGAUCCAGAAGGUGUCAGGCUAC |  |  | 1310 nM | 734 nM
GACUUGUUAGGAUAUCUUACAUUUGCAUCAUAGUAACCUUUGGAGAAGGGACAUGAGGAUCACCCAUGUUUGGU | 62.3 nM | 53.5 nM |  | 
UCAUGCAUAGCGAUAUGAUCGAGAGAUCAUGUCGCUAAAUUUAGAAGGACAUGAGGAUCACCCAUGUAGGAUAUGGGAGCAUGA |  |  | 43 nM | 11 nM
GGGUACAUCGGAGGAUAUCAUGUAAAUACAUGAGGAUCACCCAUGUCGAUGGAGACAUCGGAGAUUGAGAAGGCCGAUGUACCG |  |  | 452 nM | 25.9 nM
UUUUAACAUGAGGAUCACCCAUGUGAGGAUAUCGAAAUUUAUAUUAAUAUUAUUUUUUCGAGAAGGCACAUUUU | 124 nM | 155 nM |  | 
CUGUUAUAGGUCCAGAAUUACAACAUGAGGAUCACCCAUGUGCAGGAUAUCGGGUUGAUAGGCGCCGAGAAGGGUAUAGUCACG | 75.8 nM | 70.8 nM |  | 
AAACCGUGUGGAGGAUAUGCAGUUGAGGUGAGGCGGCAGCUCUAUACGACAGCAGAAGGCCACAUGAGGAUCACCCAUGUAGGU | 107 nM | 326 nM |  | 
GUAGGACAUGAGGAUCACCCAUGUGGGAGGGAACGAGGAUAUGUGAAAGGAUUGAAGAGGACAGAAGGCGUGGAGG |  |  | 44.4 nM | 35.3 nM
GGGCCGGUGGAGAAGGAGCUUGCAAAAUGCAUGCUAGGAUAUCCACAUGAGGAUCACCCAUGUGGGAAUAUCUGGUUUUCACAG | 3.98 nM | 5.05 nM |  | 
ACCUCACAUGAGGAUCACCCAUGUCAGGAUAUACAAACCGUGAUAAGACACGGUCGUAGUAGAAGGGACUAUGG | 69.5 nM | 24.9 nM |  | 
AAGAAUAGAAAGAUUAAUAUGAAUACAUGAGGAUCACCCAUGUAGGAUAUCGACGUCAAUGACGUCGAGAAGGACAAAAUAAAU | 9.44 nM | 9.55 nM |  | 
GGAUUUCCUGAGGAUAUUGCAUCACCCGAUUUAUAAGAAGGCAGAACAUGAGGAUCACCCAUGUGGGUCUCCGG | 18.9 nM | 23.1 nM |  | 
GUCAUCAUAUGAGGAUAUGACACCGAAACGGUGUCAGAAGGCAUGUCGAUAGACAUGAGGAUCACCCAUGUUUACAUGAUGACA |  |  | 84.3 nM | 19.7 nM
AACCUGGUAAAUAAACUCAAUUACAUGAGGAUCACCCAUGUAUAGGAUAUGCAGUGGAAUACACUGCAGAAGGAUACAUCCAGG | 18 nM | 60.9 nM |  | 
AUUGUGUGAGGAUAUUAAUAGUAAAUGAAUAGAAUUGUGAUUGAGAAGGCACAUGAGGAUCACCCAUGUUCCUU | 19 nM | 17.4 nM |  | 
GAUCAGCUUGUGAGGAUAUCCGGGCUUAAAGGCUAGGAGAAGGUACAUGAGGAUCACCCAUGUAGAGUCCUGGG | 73.8 nM | 111 nM |  | 
GUAGCAUGCCAAGGAUAUUCAUAUAAUAAGUAAACAUGAGGAUCACCCAUGUAGUGAGAGCCUUGGGAGAAGGUGGGAUGCUAC |  |  | 26.7 nM | 41.9 nM
CGCUACGUUUCGUAGCAGUGUCAUCGAGAAGGCCCUGACAUGAGGAUCACCCAUGUUGUUACAUGGGAGGAUAUCGAUGAUACU |  |  | 13.4 nM | 5.25 nM
CGGGAUAGGAAGGGCGAAAGCCCACAUGAGGAUCACCCAUGUAGAAGGCGGGCCGCAACGCGGCCCGAGGAUAUACACUAUCCA | 6.63 nM | 12.7 nM |  | 
GCUCGAUGUGCUGAAAACAUGAGGAUCACCCAUGUAGAUGAUCAGGAUAUUUACGUGCUUUAUGUAGAGAAGGGAUCAUCGAGC |  |  | 64 nM | 27.7 nM
UUGGACGUCGUAGGAUAUGUAGGAUAUUCCUACAUGAGGAUCACCCAUGUUGACAUGGAAGAAGGACUGAAGGACGAUGUCCAU |  |  | 763 nM | 22.9 nM
GAUUAGUGAGGAUAUAUUUACGAUCCUCAGCUUUAUUCAGGACAUGAGGAUCACCCAUGUAGAAGGCGUUAAUC | 25.8 nM | 34.6 nM |  | 
GCGCACUAAGUGAGGAUAUCGUUUAUUUAUAGGAUCGAGAAGGCACAUGAGGAUCACCCAUGUUAAACGUGCGC | 18.5 nM | 13.9 nM |  | 
UGUCGGAGCAGAGGAUAUUACAUGAGGAUCACCCAUGUAUGAACCAAUAGCUGUAAACAGCAAUGUAAGAAGGCUGCUCCGACA | 12.7 nM | 191 nM |  | 
GCGGAGAUACAGAAGGGAUAGGCCCUGGGCUAGUCAGGAUAUGUACGACGCAUCGUACAUGAGGAUCACCCAUGUAGCCGCUUG |  |  | 278 nM | 189 nM
GUGUUUGAUGAGGAUAUCGUUGUGGGUAUAUAGCGAGAAGGCAUUACAUGAGGAUCACCCAUGUAGUGUGGGUU | 26.2 nM | 49.4 nM |  | 
AUAAGCUCGUCAGGAUAUACAACACUGUGUAAGCAGUGUGGUAUGAUCACAUGAGGAUCACCCAUGUAGAAGGGACGAGCUUAU | 6.33 nM | 43.4 nM |  | 
